Laboratory results published in ChEMBL document CHEMBL1122517, “2-Phenylindoles. Relationship between structure, estrogen receptor affinity, and mammary tumor inhibiting activity in the rat” (1984).

What was measured:
[1] = target: Estrogen receptor (Bos taurus) (UniProt Q9XSB5+P49884); test: Relative binding affinity for the calf uterine estrogen receptor measured as the ratio of molar concentration of 17-beta-estradiol (E2) and inhibitor required to decrease the amount of bound [3H]E2 by 50%; type: protein assay
Method in brief: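 Competitive binding in calf uterine cytosol with 5×10^-9 M [3H]estradiol, 18 h at 4 °C, Tris/EDTA buffer (0.01 M, pH 7.5). Unbound ligand was removed with dextran-coated charcoal (90 min, 4 °C) and supernatant radioactivity counted. Six competitor concentrations gave 10–90% bound. From semilog plots, RBA = ratio of molar concentrations of estradiol to compound giving 50% decrease in binding, ×100.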

[2] = target: T1, Estrogen receptor (Mus musculus) (UniProt O08537+P19785); test: Uterotrophic activity in mice as uterus dry weight (mg)/body weight (g) *100 at 125 ug dose; type: functional, tissue-based
T1 sequence (O08537 whole entry, looked up): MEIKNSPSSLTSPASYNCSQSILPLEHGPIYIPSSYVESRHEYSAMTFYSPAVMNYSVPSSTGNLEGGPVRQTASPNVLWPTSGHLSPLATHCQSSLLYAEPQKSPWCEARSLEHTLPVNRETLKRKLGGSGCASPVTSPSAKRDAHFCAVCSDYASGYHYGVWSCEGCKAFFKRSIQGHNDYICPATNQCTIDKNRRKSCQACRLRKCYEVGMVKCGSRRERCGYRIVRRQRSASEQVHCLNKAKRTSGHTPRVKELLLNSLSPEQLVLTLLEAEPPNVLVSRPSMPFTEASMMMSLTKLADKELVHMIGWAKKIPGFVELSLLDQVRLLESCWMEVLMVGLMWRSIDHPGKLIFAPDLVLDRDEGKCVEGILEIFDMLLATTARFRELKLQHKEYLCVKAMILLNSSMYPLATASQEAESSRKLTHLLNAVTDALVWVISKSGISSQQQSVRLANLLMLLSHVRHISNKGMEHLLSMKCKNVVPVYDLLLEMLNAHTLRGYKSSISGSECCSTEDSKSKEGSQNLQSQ
T1 sequence (P19785 whole entry, looked up): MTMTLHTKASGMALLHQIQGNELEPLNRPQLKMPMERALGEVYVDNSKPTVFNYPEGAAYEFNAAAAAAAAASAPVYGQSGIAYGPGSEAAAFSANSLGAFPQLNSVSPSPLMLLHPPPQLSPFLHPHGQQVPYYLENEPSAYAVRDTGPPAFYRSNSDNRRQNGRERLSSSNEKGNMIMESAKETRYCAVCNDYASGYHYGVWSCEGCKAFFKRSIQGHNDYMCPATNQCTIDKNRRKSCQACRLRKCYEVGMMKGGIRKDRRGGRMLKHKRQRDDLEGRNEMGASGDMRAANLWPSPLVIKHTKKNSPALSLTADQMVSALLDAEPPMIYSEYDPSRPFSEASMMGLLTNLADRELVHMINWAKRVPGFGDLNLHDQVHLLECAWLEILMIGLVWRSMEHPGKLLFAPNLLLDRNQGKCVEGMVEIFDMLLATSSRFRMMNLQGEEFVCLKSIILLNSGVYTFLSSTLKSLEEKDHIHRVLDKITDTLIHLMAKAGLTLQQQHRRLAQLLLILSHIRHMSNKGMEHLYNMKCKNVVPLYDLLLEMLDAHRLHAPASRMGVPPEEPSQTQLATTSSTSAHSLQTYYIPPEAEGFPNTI
Method in brief: (§1)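 Immature 19-day-old female NMRI mice, groups of 10. Compound dose per animal in olive oil (50 µL) sc on 3 consecutive days. Mice were killed 24 h after the last injection. Uteri were Bouin-fixed 20 h, cleaned, washed with alcoholic LiCl, and dried at 100 °C for 24 h. Effect = uterine dry weight (mg)/body weight (g) ×100; mean ± SD.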

[3] = target: T1, Estrogen receptor (Mus musculus); test: Uterotrophic activity in mice as uterus dry weight (mg)/body weight (g) *100 at 1 ug dose; type: functional, tissue-based; method in brief: as §1
[4] = target: T1, Estrogen receptor (Mus musculus); test: Uterotrophic activity in mice as uterus dry weight (mg)/body weight (g) *100 at 25 ug dose; type: functional, tissue-based; method in brief: as §1
[5] = target: T1, Estrogen receptor (Mus musculus); test: Uterotrophic activity in mice as uterus dry weight (mg)/body weight (g) *100 at 5 ug dose; type: functional, tissue-based; method in brief: as §1

SMILES	RBA [1]	other results
Oc1ccc(-c2cc3ccc(O)cc3[nH]2)cc1	0.01	–
Cn1c(-c2ccc(O)cc2)cc2ccc(O)cc21	3.8	–
CCn1c(-c2ccc(O)cc2)c(C)c2cccc(O)c21	0.02	–
CCn1c(-c2cccc(O)c2)c(C)c2ccc(O)cc21	3	–
CCn1c(-c2ccc(O)cc2)c(C)c2ccc(O)cc21	33	–
CCCn1c(-c2ccc(O)cc2)c(CC)c2ccc(O)cc21	19	–
Cc1c(-c2ccc(O)cc2)n(C)c2cc(O)ccc12	10	–
Cc1c(-c2cccc(O)c2)n(C)c2cc(O)ccc12	0.55	–
Oc1ccc(-c2cc3cc(O)ccc3[nH]2)cc1	0.01	–
CCCCn1c(-c2ccc(O)cc2)cc2ccc(O)cc21	4.3	–
CCCn1c(-c2ccc(O)cc2)cc2ccc(O)cc21	8.5	–
CCCn1c(-c2ccc(O)cc2)c(C)c2cc(O)ccc21	16	–
Cc1c(-c2cccc(O)c2)n(C)c2ccc(O)cc12	0.6	–
CCc1c(-c2ccc(O)cc2)n(C)c2cc(O)ccc12	5.9	–
CCCn1c(-c2ccc(O)cc2)cc2cc(O)ccc21	18	–
Cn1c(-c2ccc(O)cc2)cc2cc(O)ccc21	0.8	–
CCn1c(-c2ccc(O)cc2)c(C)c2cc(O)ccc21	9.5	–
Cc1c(-c2ccc(O)cc2)[nH]c2cc(O)ccc12	0.06	–
CCn1c(-c2cccc(O)c2)cc2ccc(O)cc21	1.7	–

SMILES	RBA [1]	other results
CCCCn1c(-c2ccc(O)cc2)c(C)c2cc(O)ccc21	4.6	–
CCc1c(-c2ccc(O)cc2)n(CC)c2ccc(O)cc12	23	–
CCc1c(-c2ccc(O)cc2)[nH]c2cc(O)ccc12	0.13	–
Cc1c(-c2ccc(O)cc2)n(C(C)C)c2ccc(O)cc12	3.5	–
CCCn1c(-c2cccc(O)c2)c(C)c2ccc(O)cc21	3.5	–
Cc1c(-c2ccc(O)cc2)n(C)c2ccc(O)cc12	4.6	–
CCCn1c(-c2cccc(O)c2)c(C)c2cc(O)ccc21	7.4	–
CCCn1c(-c2ccc(O)cc2)c(C)c2ccc(O)cc21	13	–
CCCCCn1c(-c2ccc(O)cc2)c(C)c2cc(O)ccc21	2.3	–
CCn1c(-c2ccc(O)cc2)cc2ccc(O)cc21	16	–
CCc1c(-c2ccc(OC(C)=O)cc2)n(CC)c2ccc(OC(C)=O)cc12	–	Uterotrophic effect [2]: 40.2; Uterotrophic effect [3]: 29.5; Uterotrophic effect [4]: 42.4; Uterotrophic effect [5]: 39.1
CCn1c(-c2ccc(O)cc2)cc2cc(O)ccc21	5.8	–
Cc1c(-c2ccc(O)cc2)n(C(C)C)c2cc(O)ccc12	13	–
CCCc1c(-c2ccc(O)cc2)n(CCC)c2ccc(O)cc12	1.7	–
CCn1c(-c2cccc(O)c2)cc2cc(O)ccc21	1.7	–
Cc1c(-c2ccc(O)cc2)[nH]c2ccc(O)cc12	0.06	–
CCc1c(-c2ccc(O)cc2)n(CC)c2cc(O)ccc12	21	–
CCn1c(-c2cccc(O)c2)c(C)c2cc(O)ccc21	2.2	–
